From ChEMBL document CHEMBL1156084, “Synthesis and structure-activity relationships of pyrazolodiazepine derivatives as human P2X7 receptor antagonists” (Bioorg Med Chem Lett, 2009)

Assays:
Type in all cases: functional, cell-based
[1] = target: T1, P2X purinoceptor 7 (Homo sapiens) (UniProt Q99572); assay: Antagonist activity at human P2X7 receptor expressed in HEK293 cells assessed as inhibition of BzATP-induced fluorescent ethidium accumulation; details: concentration not given here
T1 sequence (whole entry): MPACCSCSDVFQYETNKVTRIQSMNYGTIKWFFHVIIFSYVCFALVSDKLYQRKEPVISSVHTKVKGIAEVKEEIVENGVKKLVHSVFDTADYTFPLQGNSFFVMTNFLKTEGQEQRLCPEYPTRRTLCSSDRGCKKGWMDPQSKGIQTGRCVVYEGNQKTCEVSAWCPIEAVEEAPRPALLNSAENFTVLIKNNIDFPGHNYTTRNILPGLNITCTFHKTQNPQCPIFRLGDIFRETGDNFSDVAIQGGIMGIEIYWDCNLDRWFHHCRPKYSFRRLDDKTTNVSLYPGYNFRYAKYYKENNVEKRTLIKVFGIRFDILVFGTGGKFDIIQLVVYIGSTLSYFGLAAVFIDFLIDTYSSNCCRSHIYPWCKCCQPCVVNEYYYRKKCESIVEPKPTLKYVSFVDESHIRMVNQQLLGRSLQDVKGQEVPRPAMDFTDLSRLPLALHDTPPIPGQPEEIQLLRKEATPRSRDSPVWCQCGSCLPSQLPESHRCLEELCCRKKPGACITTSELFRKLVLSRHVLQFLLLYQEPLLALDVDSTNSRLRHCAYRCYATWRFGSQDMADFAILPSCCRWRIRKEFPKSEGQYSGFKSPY
How it was run: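 Adherent HEK293 cells stably transfected with human P2X7 cDNA, resuspended at 2.5×10^6 cells/mL in HEPES buffer (mM: ethidium bromide 0.1, EDTA 1, glucose 5, HEPES 20, KCl 140; pH 7.4). Cells added to compound wells, then BzATP, and incubated 120 min at 37 °C. Ethidium uptake read by fluorescence (ex 530/20, em 590/20). IC50 is the mean from dose–response curves of at least three experiments.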

[2] = target: T2, P2X purinoceptor 7 (Homo sapiens, UniProt Q99572); assay: Antagonist activity at human P2X7 receptor expressed in HEK293 cells assessed as inhibition of BzATP-induced fluorescent ethidium accumulation […]
T2 sequence (Q99572 whole entry): T1 sequence (whole entry)
How it was run: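 Human P2X7-expressing HEK293 cells at 2.5×10^6 cells/mL in pH 7.4 HEPES/KCl/EDTA/glucose buffer containing 0.1 mM ethidium bromide. Compound tested at 10 μM, then BzATP added, and cells held 120 min at 37 °C. Ethidium accumulation measured by fluorescence (ex 530/20, em 590/20) and expressed as % inhibition, mean ± SD of three repeats.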

[3] = target: T1, P2X purinoceptor 7 (Homo sapiens); assay: Antagonist activity at P2X7 receptor in IFN-gamma/LPS-differentiated human THP1 cells assessed as inhibition of BzATP-induced IL1-beta release at 10 uM treated 30 mins prior to BzATP addition by ELISA; details: THP-1
How it was run: (§1)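 THP-1 cells differentiated and primed 3 h with 25 ng/mL LPS plus 10 ng/ml IFNγ. Compound added 30 min before stimulation with 1 mM BzATP for 30 min. Supernatants cleared by centrifugation (1000 rpm, 5 min), and mature human IL-1β quantified by ELISA.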

[4] = target: T1, P2X purinoceptor 7 (Homo sapiens); assay: Antagonist activity at P2X7 receptor in IFN-gamma/LPS-differentiated human THP1 cells assessed as inhibition of BzATP-induced IL1-beta release treated 30 mins prior to BzATP addition by ELISA; details: THP-1; how it was run: as §1

SMILES	inhibition [1]	IC50 [2]	inhibition [3]	Activity [4]
CC(C)(C)OC(=O)N1CCC(CCn2cc3c(n2)C(=O)N[C@H](Cc2ccccc2)CN3C(=O)C2CC2)CC1	70%	4310 nM	–	–
O=C1N[C@@H](COC(=O)c2cccc3cnccc23)CN(Cc2ccc(F)cc2)c2cn(CCc3ccccc3)nc21	75%	1280 nM	65%	–
Cn1cc(CN2C[C@H](COC(=O)c3cccc4cnccc34)NC(=O)c3nn(CCc4ccccc4)cc32)c2ccccc21	33%	–	–	–
O=C1N[C@@H](Cc2ccccc2)CN(C(=O)C2CC2)c2cn(CCC3CCNCC3)nc21	13%	–	–	–
O=C1N[C@@H](Cc2ccccc2)CN(C(=O)C2CC2)c2cn(CCC3CCN(Cc4cccc5cnccc45)CC3)nc21	27%	–	–	–
COc1ccc(CN2C[C@H](COC(=O)c3cn(C)c4ccccc34)NC(=O)c3nn(CCc4ccccc4)cc32)cc1	29%	–	–	–
Cn1cc(C(=O)OC[C@H]2CN(Cc3ccc([N+](=O)[O-])cc3)c3cn(CCc4ccccc4)nc3C(=O)N2)c2ccccc21	65%	1420 nM	41%	–
Cc1cccc(CN2C[C@H](COC(=O)c3cccc4cnccc34)NC(=O)c3nn(CCc4ccccc4)cc32)c1	42%	–	–	–
Cn1cc(CN2CCC(CCn3cc4c(n3)C(=O)N[C@@H](Cc3ccccc3)CN4C(=O)C3CC3)CC2)c2ccccc21	39%	–	–	–
O=C1N[C@@H](Cc2ccccc2)CN(C(=O)C2CC2)c2cn(CCC3CCN(Cc4cccc5ncccc45)CC3)nc21	24%	–	–	–
CC(C)(C)OC(=O)N1CCC(CCn2cc3c(n2)C(=O)N[C@@H](Cc2ccccc2)CN3C(=O)C2CC2)CC1	61%	13000 nM	–	–
Cc1cc(CN2C[C@H](COC(=O)c3cccc4cnccc34)NC(=O)c3nn(CCc4ccccc4)cc32)ccc1O	84%	740 nM	51%	–
Cn1cc(C(=O)OCC2CN(Cc3cccc4ccccc34)c3cn(CCc4ccccc4)nc3C(=O)N2)c2ccccc21 (single isomer, unassigned)	48%	–	–	–
Cc1ccc(CN2C[C@H](COC(=O)c3cccc4cnccc34)NC(=O)c3nn(CCc4ccccc4)cc32)cc1	69%	1180 nM	48%	–
O=C1N[C@@H](COC(=O)c2cccc3cnccc23)CN(Cc2ccc(Br)cc2)c2cn(CCc3ccccc3)nc21	38%	–	–	–
O=C1N[C@@H](COC(=O)c2cccc3ccccc23)CN(Cc2ccccc2)c2cn(CCc3ccccc3)nc21	44%	–	–	–
Cn1cc(CN2C[C@H](COC(=O)c3cn(C)c4ccccc34)NC(=O)c3nn(CCc4ccccc4)cc32)c2ccccc21	68%	1070 nM	65%	–
CN([C@@H](Cc1ccc(OS(=O)(=O)c2cccc3cnccc23)cc1)C(=O)N1CCN(c2ccccc2)CC1)S(=O)(=O)c1cccc2cnccc12	–	110 nM	103%	–
O=C1N[C@@H](COC(=O)c2cccc3cnccc23)CN(Cc2ccccc2)c2cn(CCc3ccccc3)nc21	68%	1450 nM	42%	–

Continued, values first:

inhibition [1]	IC50 [2]	inhibition [3]	Activity [4]	SMILES
33%	–	–	–	O=C(OC[C@H]1CNc2cn(CCc3ccccc3)nc2C(=O)N1)c1ccccc1
88%	850 nM	50%	–	Cn1cc(C(=O)OC[C@H]2CN(Cc3ccc(Br)cc3)c3cn(CCc4ccccc4)nc3C(=O)N2)c2ccccc21
39%	–	–	–	Cn1cc(C(=O)OC[C@H]2CN(Cc3ccc(F)cc3)c3cn(CCc4ccccc4)nc3C(=O)N2)c2ccccc21
45%	–	–	–	Cn1cc(C(=O)OC[C@H]2CN(Cc3cccc(F)c3)c3cn(CCc4ccccc4)nc3C(=O)N2)c2ccccc21
43%	–	–	–	Cn1cc(C(=O)OC[C@H]2CNc3cn(CCc4ccccc4)nc3C(=O)N2)c2ccccc21
94%	310 nM	105%	Dose-dependent effect	Cn1cc(C(=O)OC[C@H]2CN(Cc3ccccc3)c3cn(CCc4ccccc4)nc3C(=O)N2)c2ccccc21
46%	–	–	–	Cc1cccc(CN2C[C@H](COC(=O)c3cn(C)c4ccccc34)NC(=O)c3nn(CCc4ccccc4)cc32)c1
30%	–	–	–	Cc1cc(O)ccc1CN1C[C@@H](COC(=O)c2cn(C)c3ccccc23)NC(=O)c2nn(CCc3ccccc3)cc21
71%	790 nM	44%	–	O=C1N[C@@H](COC(=O)c2cccc3cnccc23)CNc2cn(CCc3ccccc3)nc21
46%	–	–	–	O=C1N[C@@H](COC(=O)c2cccc3ccccc23)CNc2cn(CCc3ccccc3)nc21
88%	180 nM	37%	–	Cc1cc(O)ccc1CN1C[C@H](COC(=O)c2cn(C)c3ccccc23)NC(=O)c2nn(CCc3ccccc3)cc21
87%	520 nM	38%	–	Cc1ccc(CN2C[C@H](COC(=O)c3cn(C)c4ccccc34)NC(=O)c3nn(CCc4ccccc4)cc32)cc1
94%	250 nM	55%	–	Cn1cc(C(=O)OC[C@H]2CN(Cc3ccc(Cl)cc3)c3cn(CCc4ccccc4)nc3C(=O)N2)c2ccccc21
